Experimental data: ChEMBL document CHEMBL1156339, “A virtual screening hit reveals new possibilities for developing group III metabotropic glutamate receptor agonists” (J Med Chem, 2010)
Calls of active or inactive are those of the source. No cut-off for these calls is given here.

Legend:
[1] = biological target: T1, Metabotropic glutamate receptor 4 (Rattus norvegicus, UniProt P31423); assay: (§1) Agonist activity at rat mGlu4 receptor expressed in HEK293 cells co-transfected with G-protein alpha and EAAC1 assessed as increase in intracellular calcium level after 1 hr by fluorescence microplate reader; assay type: functional, cell-based
Procedure, shortened: (§2)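 HEK293 cells electroporated with rat receptor plus chimeric G-protein alpha subunit and EAAC1, grown 24 h in polyornithine-coated plates in glutamate/glutamine-free medium. Cells loaded 1 h at 37 °C with Fluo-4 AM in HBSS with 2.5 mM probenecid, washed. Agonist added after 20 s of recording. Fluorescence read at ex 485/em 525 nm over a concentration range, triplicate points. EC50 given as mean ± SEM of n experiments.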

[2] = biological target: T2, Metabotropic glutamate receptor 8 (Rattus norvegicus, UniProt P70579); assay: (§3) Agonist activity at rat mGlu8 receptor expressed in HEK293 cells co-transfected with G-protein alpha and EAAC1 assessed as increase in intracellular calcium level after 1 hr by fluorescence microplate reader; assay type: functional, cell-based; procedure, shortened: as §2
[3] = biological target: T1, Metabotropic glutamate receptor 4; assay: Agonist activity at rat mGlu4 receptor expressed in HEK293 cells co-transfected with G-protein alpha and EAAC1 assessed as increase in intracellular inositol phosphate accumulation after 1 hr by scintillation counting; assay type: functional, cell-based
Procedure, shortened: (§4)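 Rat receptor, chimeric G-protein alpha subunit and EAAC1 electroporated into HEK293 cells and grown 24 h in polyornithine-coated plates in glutamate/glutamine-free medium. Labelled overnight with 3H-myoinositol from 6 h post-transfection. Ambient glutamate degraded with glutamate-pyruvate transaminase, then agonist applied 30 min. Lysis 1 h in cold 0.1 M formic acid. 3H-IP isolated on Dowex and counted. IP normalised to IP plus membrane radioactivity, triplicate; mean ± SEM of n experiments.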

[4] = biological target: T2, Metabotropic glutamate receptor 8; assay: Agonist activity at rat mGlu8 receptor expressed in HEK293 cells co-transfected with G-protein alpha and EAAC1 assessed as increase in intracellular inositol phosphate accumulation after 1 hr by scintillation counting; assay type: functional, cell-based; procedure, shortened: as §4
[5] = biological target: T3, Metabotropic glutamate receptor 6 (Rattus norvegicus, UniProt P35349); assay: Agonist activity at rat mGlu6 receptor expressed in HEK293 cells co-transfected with G-protein alpha and EAAC1 assessed as increase in intracellular calcium level after 1 hr by fluorescence microplate reader; assay type: functional, cell-based; procedure, shortened: as §2
T3 sequence (P35349 whole entry): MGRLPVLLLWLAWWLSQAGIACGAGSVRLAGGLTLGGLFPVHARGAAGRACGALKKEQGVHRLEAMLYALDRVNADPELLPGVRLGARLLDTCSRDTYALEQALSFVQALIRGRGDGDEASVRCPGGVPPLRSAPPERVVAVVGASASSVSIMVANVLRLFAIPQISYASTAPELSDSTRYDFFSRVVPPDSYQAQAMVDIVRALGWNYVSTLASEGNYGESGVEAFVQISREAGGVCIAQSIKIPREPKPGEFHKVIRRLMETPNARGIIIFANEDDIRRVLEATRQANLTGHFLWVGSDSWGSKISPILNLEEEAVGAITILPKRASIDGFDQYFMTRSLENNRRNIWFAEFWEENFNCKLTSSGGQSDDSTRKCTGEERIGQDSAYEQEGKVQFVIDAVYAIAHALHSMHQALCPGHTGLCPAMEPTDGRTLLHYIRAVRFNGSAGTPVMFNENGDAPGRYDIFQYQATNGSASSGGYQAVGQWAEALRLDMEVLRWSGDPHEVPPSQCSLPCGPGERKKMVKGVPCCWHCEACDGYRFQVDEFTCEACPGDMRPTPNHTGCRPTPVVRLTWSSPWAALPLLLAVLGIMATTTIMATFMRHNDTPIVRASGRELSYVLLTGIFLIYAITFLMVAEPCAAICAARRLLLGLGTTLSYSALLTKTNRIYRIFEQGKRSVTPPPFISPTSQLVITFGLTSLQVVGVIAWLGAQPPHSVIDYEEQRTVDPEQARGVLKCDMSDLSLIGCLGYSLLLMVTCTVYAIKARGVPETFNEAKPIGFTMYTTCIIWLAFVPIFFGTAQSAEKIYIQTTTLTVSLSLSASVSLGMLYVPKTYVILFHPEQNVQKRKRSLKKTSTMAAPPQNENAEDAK

[6] = biological target: T4, Metabotropic glutamate receptor 7 (Rattus norvegicus, UniProt P35400); assay: (§5) Agonist activity at rat mGlu7 receptor expressed in HEK293 cells co-transfected with G-protein alpha and EAAC1 assessed as increase in intracellular calcium level after 1 hr by fluorescence microplate reader; assay type: functional, cell-based
Procedure, shortened: (§6)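 Rat mGlu7 electroporated into HEK293 cells with a chimeric G-protein α subunit and EAAC1. Cells were grown 24 h on polyornithine in glutamate/glutamine-free medium, then loaded with Fluo-4 AM in HBSS with 2.5 mM probenecid for 1 h at 37 °C and washed. Agonist was added 20 s into recording, and fluorescence was read at ex 485/em 525 nm. Points were run in triplicate across a concentration series to give EC50.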

[7] = biological target: T3, Metabotropic glutamate receptor 6; assay: Agonist activity at rat mGlu6 receptor expressed in HEK293 cells co-transfected with G-protein alpha and EAAC1 assessed as increase in intracellular inositol phosphate accumulation after 1 hr by scintillation counting; assay type: functional, cell-based; procedure, shortened: as §4
[8] = biological target: Metabotropic glutamate receptor 1 (Rattus norvegicus) (UniProt P23385); assay: Agonist activity at rat mGlu1 receptor expressed in HEK293 cells; assay type: functional, cell-based
Sequence of Metabotropic glutamate receptor 1 (Rattus norvegicus) (P23385 19-1199 limits assumed): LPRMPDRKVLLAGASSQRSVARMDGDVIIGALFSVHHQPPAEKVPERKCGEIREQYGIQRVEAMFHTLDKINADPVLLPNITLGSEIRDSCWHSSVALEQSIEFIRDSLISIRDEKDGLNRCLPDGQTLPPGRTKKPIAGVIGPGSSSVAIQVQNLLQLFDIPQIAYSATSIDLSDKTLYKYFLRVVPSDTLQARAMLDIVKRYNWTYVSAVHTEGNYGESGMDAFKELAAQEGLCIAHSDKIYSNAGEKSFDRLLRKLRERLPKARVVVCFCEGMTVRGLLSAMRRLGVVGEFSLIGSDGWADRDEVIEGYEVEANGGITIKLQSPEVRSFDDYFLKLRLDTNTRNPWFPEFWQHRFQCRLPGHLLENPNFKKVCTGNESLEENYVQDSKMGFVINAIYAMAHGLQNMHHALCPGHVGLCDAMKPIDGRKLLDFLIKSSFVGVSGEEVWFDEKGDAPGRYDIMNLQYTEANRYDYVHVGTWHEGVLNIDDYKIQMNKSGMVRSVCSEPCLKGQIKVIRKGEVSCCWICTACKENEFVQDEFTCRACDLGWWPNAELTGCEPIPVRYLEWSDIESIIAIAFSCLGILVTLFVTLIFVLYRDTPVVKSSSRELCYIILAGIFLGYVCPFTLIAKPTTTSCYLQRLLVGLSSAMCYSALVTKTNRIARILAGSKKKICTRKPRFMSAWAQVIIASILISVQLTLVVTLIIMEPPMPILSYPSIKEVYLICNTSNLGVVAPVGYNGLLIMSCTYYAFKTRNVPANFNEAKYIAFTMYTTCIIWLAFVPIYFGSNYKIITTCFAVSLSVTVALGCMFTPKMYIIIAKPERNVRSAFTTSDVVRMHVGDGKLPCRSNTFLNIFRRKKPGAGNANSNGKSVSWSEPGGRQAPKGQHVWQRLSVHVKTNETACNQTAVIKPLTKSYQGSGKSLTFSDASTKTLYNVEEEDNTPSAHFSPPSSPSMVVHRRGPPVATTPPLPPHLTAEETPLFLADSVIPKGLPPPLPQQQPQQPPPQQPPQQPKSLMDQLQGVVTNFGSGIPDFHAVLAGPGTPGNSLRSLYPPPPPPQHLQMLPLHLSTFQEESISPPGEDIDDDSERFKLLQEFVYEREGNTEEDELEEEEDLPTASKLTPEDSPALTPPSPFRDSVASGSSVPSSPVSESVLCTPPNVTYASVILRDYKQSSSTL
Procedure, shortened: (§7)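 Receptor transiently electroporated into HEK293 cells (DMEM, 10% FCS, penicillin/streptomycin) with EAAC1 transporter, plated in 96-well plates; tested for agonist or antagonist activity coupled to PLC, read out by IP or Fluo-4 Ca2+ assays.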

[9] = biological target: Metabotropic glutamate receptor 5 (Rattus norvegicus) (UniProt P31424); assay: Agonist activity at rat mGlu5 receptor expressed in HEK293 cells; assay type: functional, cell-based; procedure, shortened: as §7
Sequence of Metabotropic glutamate receptor 5 (Rattus norvegicus) (P31424 21-1203 limits assumed): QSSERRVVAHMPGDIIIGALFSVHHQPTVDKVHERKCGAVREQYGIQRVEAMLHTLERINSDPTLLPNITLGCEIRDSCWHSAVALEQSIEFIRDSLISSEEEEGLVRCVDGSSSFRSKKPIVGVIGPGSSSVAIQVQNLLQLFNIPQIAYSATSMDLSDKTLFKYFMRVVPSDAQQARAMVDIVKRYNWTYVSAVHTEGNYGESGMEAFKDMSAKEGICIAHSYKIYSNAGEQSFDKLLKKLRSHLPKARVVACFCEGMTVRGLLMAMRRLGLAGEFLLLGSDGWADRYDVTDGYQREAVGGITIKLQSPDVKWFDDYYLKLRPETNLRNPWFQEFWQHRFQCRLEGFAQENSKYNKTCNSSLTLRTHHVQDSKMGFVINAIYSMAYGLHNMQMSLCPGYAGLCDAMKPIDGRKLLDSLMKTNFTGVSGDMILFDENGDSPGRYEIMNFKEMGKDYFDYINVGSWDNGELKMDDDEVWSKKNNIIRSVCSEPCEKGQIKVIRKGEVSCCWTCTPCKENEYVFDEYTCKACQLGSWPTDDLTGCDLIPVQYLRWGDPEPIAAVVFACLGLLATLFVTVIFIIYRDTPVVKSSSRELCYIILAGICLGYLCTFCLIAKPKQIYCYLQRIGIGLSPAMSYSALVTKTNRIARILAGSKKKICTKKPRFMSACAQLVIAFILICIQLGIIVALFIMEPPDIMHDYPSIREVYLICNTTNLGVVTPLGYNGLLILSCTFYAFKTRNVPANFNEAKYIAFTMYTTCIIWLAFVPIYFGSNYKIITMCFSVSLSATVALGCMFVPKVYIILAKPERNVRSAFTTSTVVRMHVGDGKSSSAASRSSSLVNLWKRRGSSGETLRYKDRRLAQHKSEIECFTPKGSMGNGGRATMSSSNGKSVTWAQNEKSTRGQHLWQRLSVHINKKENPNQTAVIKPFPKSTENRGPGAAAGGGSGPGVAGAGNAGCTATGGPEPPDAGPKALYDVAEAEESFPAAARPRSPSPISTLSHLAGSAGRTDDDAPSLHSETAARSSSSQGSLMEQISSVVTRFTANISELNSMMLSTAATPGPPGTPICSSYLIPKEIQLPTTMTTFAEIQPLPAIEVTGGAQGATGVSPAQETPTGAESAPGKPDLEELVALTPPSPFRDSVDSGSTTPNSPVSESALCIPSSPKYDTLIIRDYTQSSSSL

[10] = biological target: Metabotropic glutamate receptor 4 (Rattus norvegicus) (UniProt P31423); assay: Agonist activity at rat mGlu4 receptor expressed in HEK293 cells co-transfected with G-protein alpha and EAAC1 assessed as increase in intracellular inositol phosphate accumulation at 100 uM after 1 hr by scintillation counting; assay type: functional, cell-based
[11] = biological target: Metabotropic glutamate receptor 2 (Rattus norvegicus) (UniProt P31421); assay: Agonist activity at rat mGlu2 receptor expressed in HEK293 cells assessed as increase in intracellular calcium level at 100 uM after 1 hr by fluorescence microplate reader; assay type: functional, cell-based
Sequence of Metabotropic glutamate receptor 2 (Rattus norvegicus) (P31421 19-872 limits assumed): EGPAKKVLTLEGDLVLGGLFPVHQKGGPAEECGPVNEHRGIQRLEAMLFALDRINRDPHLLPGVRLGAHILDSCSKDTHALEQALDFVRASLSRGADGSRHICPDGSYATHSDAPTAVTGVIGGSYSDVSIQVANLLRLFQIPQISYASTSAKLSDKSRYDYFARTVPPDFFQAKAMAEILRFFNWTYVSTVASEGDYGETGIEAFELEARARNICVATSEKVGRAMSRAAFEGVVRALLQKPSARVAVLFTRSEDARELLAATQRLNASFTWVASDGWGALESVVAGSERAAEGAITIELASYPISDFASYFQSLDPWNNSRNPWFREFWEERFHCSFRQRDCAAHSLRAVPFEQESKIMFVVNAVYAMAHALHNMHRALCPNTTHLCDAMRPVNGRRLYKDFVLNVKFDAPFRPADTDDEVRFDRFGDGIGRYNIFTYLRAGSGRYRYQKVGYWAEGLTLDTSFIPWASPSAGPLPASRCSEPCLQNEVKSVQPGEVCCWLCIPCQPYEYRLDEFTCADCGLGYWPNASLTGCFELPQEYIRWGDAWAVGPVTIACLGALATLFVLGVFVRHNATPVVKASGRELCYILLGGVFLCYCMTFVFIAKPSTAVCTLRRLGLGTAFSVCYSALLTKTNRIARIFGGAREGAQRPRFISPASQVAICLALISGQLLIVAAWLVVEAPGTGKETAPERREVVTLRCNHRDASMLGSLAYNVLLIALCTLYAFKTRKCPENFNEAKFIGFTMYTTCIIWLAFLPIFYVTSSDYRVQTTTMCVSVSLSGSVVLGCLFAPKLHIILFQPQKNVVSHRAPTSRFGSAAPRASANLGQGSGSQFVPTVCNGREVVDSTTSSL
Procedure, shortened: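 Rat mGlu2 transiently electroporated into HEK293 cells with EAAC1. Fluo-4 AM loaded 1 h at 37 °C in HBSS with 2.5 mM probenecid. Agonist applied at 100 μM after 20 s of recording, with DCG-IV 100 μM as reference. Fluorescence read at ex 485/em 525 nm.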

[12] = species on record: Rattus norvegicus; assay: Selectivity ratio of EC50 for rat mGlu8 receptor to EC50 for rat mGlu4 receptor
[13] = biological target: Metabotropic glutamate receptor 2 (Rattus norvegicus, UniProt P31421); assay: Agonist activity at rat mGlu2 receptor expressed in HEK293 cells assessed as increase in intracellular calcium level after 1 hr by fluorescence microplate reader; assay type: functional, cell-based; procedure, shortened: as §2
Sequence of Metabotropic glutamate receptor 2 (P31421 whole entry): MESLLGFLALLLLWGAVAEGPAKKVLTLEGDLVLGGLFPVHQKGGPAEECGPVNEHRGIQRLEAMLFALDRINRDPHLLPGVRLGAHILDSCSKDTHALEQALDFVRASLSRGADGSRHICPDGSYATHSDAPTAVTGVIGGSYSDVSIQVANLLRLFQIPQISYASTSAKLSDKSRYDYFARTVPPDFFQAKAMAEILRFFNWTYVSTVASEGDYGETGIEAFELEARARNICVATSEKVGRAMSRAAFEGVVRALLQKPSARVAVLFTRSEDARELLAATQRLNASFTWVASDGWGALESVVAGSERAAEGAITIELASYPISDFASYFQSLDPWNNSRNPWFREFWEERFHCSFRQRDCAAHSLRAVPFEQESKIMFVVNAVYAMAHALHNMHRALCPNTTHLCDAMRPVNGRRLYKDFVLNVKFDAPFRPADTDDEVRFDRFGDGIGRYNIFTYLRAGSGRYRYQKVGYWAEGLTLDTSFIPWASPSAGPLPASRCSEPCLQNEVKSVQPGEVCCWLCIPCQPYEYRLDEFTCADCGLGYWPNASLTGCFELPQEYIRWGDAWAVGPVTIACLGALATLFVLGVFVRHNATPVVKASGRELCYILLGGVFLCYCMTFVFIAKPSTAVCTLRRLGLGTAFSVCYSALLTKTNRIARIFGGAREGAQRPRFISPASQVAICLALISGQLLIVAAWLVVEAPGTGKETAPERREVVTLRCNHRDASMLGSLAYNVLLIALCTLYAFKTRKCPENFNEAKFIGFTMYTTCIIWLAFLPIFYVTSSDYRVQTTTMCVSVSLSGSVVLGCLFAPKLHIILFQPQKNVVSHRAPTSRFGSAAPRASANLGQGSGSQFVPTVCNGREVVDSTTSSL

[14] = biological target: T4, Metabotropic glutamate receptor 7; assay: (§8) Agonist activity at rat mGlu7 receptor expressed in HEK293 cells co-transfected with G-protein alpha and EAAC1 assessed as increase in intracellular inositol phosphate accumulation […] by scintillation counting; assay type: functional, cell-based
Procedure, shortened: (§9)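 Rat mGlu7 was transiently electroporated into HEK293 cells with a chimeric Gα subunit and EAAC1 and grown in glutamate/glutamine-free medium. Cells were labelled overnight with ³H-myoinositol from 6 h post-transfection, and ambient glutamate was removed with glutamate-pyruvate transaminase. Agonist was applied for 30 min, then cells were lysed 1 h in cold 0.1 M formic acid. ³H-IP was isolated on Dowex resin and eluted with 4 M formate for scintillation counting, with IP normalised to IP plus membrane counts. Triplicate points.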

[15] = biological target: Metabotropic glutamate receptor 4 (Rattus norvegicus) (UniProt P31423); assay: as §1; assay type: functional, cell-based; procedure, shortened: as §2
[16] = biological target: Metabotropic glutamate receptor 8 (Rattus norvegicus) (UniProt P70579); assay: as §3; assay type: functional, cell-based; procedure, shortened: as §2
[17] = biological target: Metabotropic glutamate receptor 4 (Rattus norvegicus) (UniProt P31423); assay: Agonist activity at rat mGlu4 receptor expressed in HEK293 cells co-transfected with G-protein alpha and EAAC1 assessed as increase in intracellular inositol phosphate accumulation […] by scintillation counting in presence of DCG4; assay type: functional, cell-based
[18] = biological target: Metabotropic glutamate receptor 7 (Rattus norvegicus) (UniProt P35400); assay: as §5; assay type: functional, cell-based; procedure, shortened: as §6
[19] = biological target: Metabotropic glutamate receptor 7 (Rattus norvegicus) (UniProt P35400); assay: as §8; assay type: functional, cell-based; procedure, shortened: as §9

| Compound | EC50 [1] | EC50 [2] | EC50 [3] | EC50 [4] | EC50 [7] | also measured |
| --- | --- | --- | --- | --- | --- | --- |
| N[C@@H](CCP(=O)(O)CC(CCO)C(=O)O)C(=O)O (some centres undefined) | 20 µM | 76 µM |  |  |  |  |
| N[C@@H](CCP(=O)(O)CC1CCOC1=O)C(=O)O (some centres undefined) | 123 µM | > 100 µM |  |  |  |  |
| N[C@@H](CCP(=O)(O)C(O)C1CC1C(=O)O)C(=O)O (single isomer, unassigned) |  |  | 18 µM | 91 µM |  |  |
| N[C@@H](CCC[PH](=O)O)C(=O)O | 209 µM | 73 µM |  |  |  |  |
| N[C@@H](CCP(=O)(O)CCC(=O)O)C(=O)O | 6.15 µM | 6.6 µM |  | 7.8 µM | 31 µM | EC50 [5]: 6.7 µM; EC50 [6]: 89 µM; Activity [8]: inactive; Activity [9]: inactive |
| NC(CP(=O)(O)CCC(=O)O)C(=O)O (centres undefined) |  |  |  |  |  | Activity [10]: inactive |
| N[C@H](CCP(=O)(O)CCC(=O)O)C(=O)O |  |  | 17 µM | 58 µM | 99 µM |  |
| N[C@@H](CCP(=O)(O)C(O)C(=O)O)C(=O)O (some centres undefined) | 7.2 µM | 2.9 µM |  |  |  |  |
| N[C@@H](CCP(=O)(O)CC(Cl)C(=O)O)C(=O)O (some centres undefined) | 1 µM | 8.3 µM | 3.8 µM | 8.1 µM |  | Activity [11]: Active; EC50 [5]: 8.9 µM; Ratio EC50 [12]: 8; EC50 [6]: > 100 µM; EC50 [13]: 49 µM; Activity [8]: inactive; Activity [9]: inactive |
| N[C@@]1(C(=O)O)C[C@H](C(=O)O)[C@H](C(=O)O)C1 |  |  | 1.74 µM | 5.1 µM | 10.6 µM | EC50 [14]: 280 µM |
| C/C(=C\C(=O)O)C(O)P(=O)(O)CC[C@H](N)C(=O)O (some centres undefined) |  |  |  |  |  | Activity [10]: inactive |
| N[C@@H](CCP(=O)(O)C(CC(=O)O)CP(=O)(O)O)C(=O)O (some centres undefined) |  |  |  |  |  | Activity [10]: 33% |
| N[C@@H](CCCP(=O)(O)CCC(=O)O)C(=O)O |  |  |  |  |  | Activity [15]: inactive; Activity [16]: inactive |
| NC(CCP(=O)(O)CCC(=O)O)C(=O)O (racemic) |  |  | 7.1 µM | 20 µM | 32 µM | Activity [11]: Active; EC50 [13]: 52 µM; Activity [17]: Dose-dependent effect |
| N[C@@H](CCP(=O)(O)/C=C/C(=O)O)C(=O)O | 1 µM | 5.1 µM | 3 µM | 7.2 µM |  | Activity [11]: Active; EC50 [5]: 1.1 µM; EC50 [6]: 43 µM; EC50 [13]: 6.7 µM; Activity [8]: inactive; Activity [9]: inactive |
| N[C@@H](CCP(=O)(O)O)C(=O)O | 0.13 µM | 0.3 µM | 0.096 µM | 0.24 µM | 3.3 µM | EC50 [5]: 1 µM; EC50 [14]: 306 µM; EC50 [6]: 249 µM |
| N[C@@H](CCP(=O)(O)CC(CC(=O)O)C(=O)O)C(=O)O (some centres undefined) | 2.4 µM | 3.5 µM | 4.6 µM | 38 µM | 115 µM | Activity [11]: inactive; EC50 [5]: 42 µM; Activity [18]: inactive; Activity [8]: inactive; Activity [9]: inactive |
| N[C@@H](CCP(=O)(O)C(CC(=O)O)C(F)(F)F)C(=O)O (some centres undefined) |  |  | 26 µM |  |  |  |
| N[C@@H](CCP(=O)(O)C1COC(=O)C1)C(=O)O (some centres undefined) | 141 µM | > 100 µM |  |  |  |  |
| N[C@@H](CCP(=O)(O)CCP(=O)(O)O)C(=O)O |  |  | 88 µM | 48 µM |  |  |
| N[C@@H](CCP(=O)(O)CC(=O)O)C(=O)O | 7.4 µM | 2.7 µM | 2.4 µM | 0.91 µM | 131 µM | Activity [11]: Active; EC50 [5]: > 100 µM; Activity [19]: inactive; Activity [18]: inactive; EC50 [13]: 57 µM; Activity [8]: inactive; Activity [9]: inactive |
| NC(CCP(=O)(O)CCCCC(=O)O)C(=O)O (centres undefined) |  |  |  |  |  | Activity [10]: inactive |
| N[C@@H](CCP(=O)(O)CCCC(=O)O)C(=O)O | 8.5 µM | 18 µM | 11.4 µM | 19 µM | > 100 µM | Activity [11]: inactive; EC50 [5]: 44 µM; Activity [18]: inactive; Activity [8]: inactive; Activity [9]: inactive |
| CC(CP(=O)(O)CC[C@H](N)C(=O)O)C(=O)O (some centres undefined) |  |  | 12.1 µM | 53 µM |  |  |
| N[C@@H](CCP(=O)(O)C(CC(=O)O)CC(=O)O)C(=O)O |  |  | 114 µM |  |  |  |
| N[C@H](C(=O)O)C1[C@@H](C(=O)O)[C@@H]1C(=O)O (some centres undefined) |  |  |  |  |  | EC50 [13]: 0.045 µM |
| NC(CCP(=O)(O)C(CC(=O)O)C(=O)O)C(=O)O (centres undefined) |  |  | 47 µM |  | 113 µM |  |
